Legend:
Format in all cases: functional
[1] = IC50 DNA/IC50 RNA ratio of the compound
Summary of the method: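 P388 cells were exposed for 1 h. IC50 (µM) was taken as 50% reduction of methyl-[3H]thymidine (DNA) or 2-[14C]uridine (RNA) incorporation into acid-precipitable material. The ratio is IC50 DNA divided by IC50 RNA.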

Rattus norvegicus [2] = species on record: Rattus norvegicus; assay: Compound tested for adrenochrome formation in rat hepatic mycrosomal incubation
Summary of the method: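 Adrenochrome assay for superoxide: epinephrine in 0.01 N HCl plus 300 µg of phenobarbital-induced rat liver microsomes at 37 °C. NADPH 0.4 mM was added to the sample side 1 min later, and the rate was read at 480 nm (ε 4.02 mM−1 cm−1). Drugs were at ≤100 µM, made in 150 mM KCl–50 mM Tris, pH 7.4. Percent stimulation is over basal rate, in triplicate.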

Rattus norvegicus [3] = species on record: Rattus norvegicus; assay: Compound tested for NADPH oxidation in rat hepatic mycrosomal incubation
Summary of the method: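 Phenobarbital-induced male Sprague-Dawley rat liver microsomes were placed in both cuvettes, without epinephrine. NADPH 0.4 mM was added to the sample side only, and absorbance was read at 340 nm. Percent stimulation = (drug rate − basal)/basal × 100. Values are the average ± standard errors of triplicates.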

Mus musculus [4] = assay: Antitumor activity against P388 leukemia cells in terms of percentage increase in life span in mice at an optimal dose of 1200 ug/kg administered ip
Mus musculus [5] = assay: In vivo antitumor activity was determined against P388 leukemia mice as number of mice survived after administration of 1200 ug/Kg dose of compound; Value represented as no of survivors/ treated = 0/8
Mus musculus [6] = assay: Antitumor activity against B16 melanoma in terms of percentage increase in life span in mice at an optimal dose of 1200 ug/kg administered ip
Mus musculus [7] = assay: Antitumor activity against B16 melanoma in terms of median survival time of mice at an optimal dose of 1200 ug/kg administered ip
Mus musculus [8] = species on record: Mus musculus; assay: Dose providing an increase in the life span of 45% over control in P388 tumor bearing mice; conditions: read-out: MED
Summary of the method: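 MED is the ip dose in mg/kg, given on days 1, 5 and 9 starting 1 day after implantation, that gives a 45% increase in life span over control in P388-bearing mice. It was derived from plotted log-dose response data.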

Mus musculus [9] = assay: Antitumor activity against P388 leukemia cells in terms of median survival time of mice at an optimal dose of 1200 ug/kg administered ip
Mus musculus [10] = assay: In vivo antitumor activity was determined against B16 melanoma mice as number of mice survived after administration of 1200 ug/Kg dose of compound; Value represented as no of survivors/ treated = 1/9
CCRF-CEM = assay: Inhibitory dose required for the inhibition of human lymphoblastic leukemia cells(CCRF-CEM); conditions: read-out: ID50 (the source's name)

In the case of `Cc1c2oc3c(C)ccc(C(=O)N[C@@H]4C(=O)N[C@H](C(C)C)C(=O)N5CCC[C@@H]5C(=O)NCC(=O)N[C@@H](C(C)C)C(=O)O[C@@H]4C)c3nc-2c(C(=O)N[C@H]2C(=O)N[C@@H](C(C)C)C(=O)N3CCC[C@H]3C(=O)NCC(=O)N[C@H](C(C)C)C(=O)O[C@H]2C)c(N)c1=O`, the Ratio [1] is reported as 22.4.
For `CCN(CC)C(=O)c1c2nc3c(C(=O)N(CC)CC)c4nc(C)oc4c(C)c3oc-2c(C)c(=O)c1N`, the adrenochrome formation (Rattus norvegicus [2]) was 2.13 nM min-1 (mg of protein)-1 and the NADPH oxidation (Rattus norvegicus [3]) was 8.9 nM min-1 (mg of protein)-1.
Work on `Cc1nc2c(C(=O)N[C@H]3C(=O)N[C@@H](C(C)C)C(=O)N4CCC[C@H]4C(=O)N(C)CC(=O)N(C)[C@H](C(C)C)C(=O)O[C@H]3C)c3nc4c(C(=O)N[C@@H]5C(=O)N[C@H](C(C)C)C(=O)N6CCC[C@@H]6C(=O)N(C)CC(=O)N(C)[C@@H](C(C)C)C(=O)O[C@@H]5C)c(N)c(=O)c(C)c-4oc3c(C)c2o1` yielded a Ratio [1] of 11.2.
In the case of `Cc1c2oc3c(C)c4oc(-c5ccccc5)nc4c(C(=O)N[C@H]4C(=O)N[C@@H](C(C)C)C(=O)N5CCC[C@H]5C(=O)N(C)CC(=O)N(C)[C@H](C(C)C)C(=O)O[C@H]4C)c3nc-2c(C(=O)N[C@@H]2C(=O)N[C@H](C(C)C)C(=O)N3CCC[C@@H]3C(=O)N(C)CC(=O)N(C)[C@@H](C(C)C)C(=O)O[C@@H]2C)c(N)c1=O`, the Ratio [1] is reported as 11.4.
For `Cc1c2oc3c(C)c(O)c(N)c(C(=O)N[C@H]4C(=O)N[C@@H](C(C)C)C(=O)N5CCC[C@H]5C(=O)N(C)CC(=O)N(C)[C@H](C(C)C)C(=O)O[C@H]4C)c3nc-2c(C(=O)N[C@@H]2C(=O)N[C@H](C(C)C)C(=O)N3CCC[C@@H]3C(=O)N(C)CC(=O)N(C)[C@@H](C(C)C)C(=O)O[C@@H]2C)cc1=O`, the Ratio [1] was 1.
Work on `Cc1c2oc3c(C)c(O)c(N)c(C(=O)N[C@H]4C(=O)N[C@@H](C(C)C)C(=O)N5CCC[C@H]5C(=O)N(C)CC(=O)N(C)[C@H](C(C)C)C(=O)O[C@H]4C)c3nc-2c(C(=O)N[C@@H]2C(=O)N[C@H](C(C)C)C(=O)N3CCC[C@@H]3C(=O)N(C)CC(=O)N(C)[C@@H](C(C)C)C(=O)O[C@@H]2C)c(N)c1=O` yielded a Ratio [1] of 0.97.
In the case of `Cc1c2oc3c(C)c4oc(-c5ccccc5)nc4c(C(=O)N[C@H]4C(=O)N[C@@H](C(C)C)C(=O)N5CCC[C@H]5C(=O)NCC(=O)N(C)[C@H](C(C)C)C(=O)O[C@H]4C)c3nc-2c(C(=O)N[C@@H]2C(=O)N[C@H](C(C)C)C(=O)N3CCC[C@@H]3C(=O)NCC(=O)N[C@@H](C(C)C)C(=O)O[C@@H]2C)cc1=O`, the Ratio [1] is reported as 1.78.
With `Cc1c2oc3c(C)c(O)c(N)c(C(=O)N[C@@H]4C(=O)N[C@H](C(C)C)C(=O)N5CCC[C@H]5C(=O)N(C)CC(=O)N(C)[C@@H](C(C)C)C(=O)O[C@@H]4C)c3nc-2c(C(=O)N[C@@H]2C(=O)N[C@H](C(C)C)C(=O)N3CCC[C@H]3C(=O)N(C)CC(=O)N(C)[C@@H](C(C)C)C(=O)O[C@@H]2C)cc1=O` the ILS at 1.2 mg/kg (Mus musculus [4]) was 136%, the Survivors (Mus musculus [5]) was 0 and the ILS at 1.2 mg/kg (Mus musculus [6]) was 52%. For the same compound, the adrenochrome formation (Rattus norvegicus [2]) was 7.29 nM min-1 (mg of protein)-1, the MST (Mus musculus [7]) was 44 days and the minimal effective dose (Mus musculus [8]) was 0.275 mg/kg. For the same compound, the NADPH oxidation (Rattus norvegicus [3]) was 29.9 nM min-1 (mg of protein)-1, the MST (Mus musculus [9]) was 26 days and the Survivors (Mus musculus [10]) was 1. It also gave an IC50 (CCRF-CEM) of 1000 nM.
